# Source: ChEMBL document CHEMBL1124992, “(Pyrimidinyloxy)acetic acids and pyrimidineacetic acids as a novel class of aldose reductase inhibitors” (J Med Chem, 1990)
# How the values were obtained:
# [1] = target: Aldo-keto reductase family 1 member B1 (Bos taurus) (UniProt P16116); assay: In vitro inhibition of aldose reductase from the partially purified bovine lens at 10e-6 M concentration
# How it was run: (§1)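 Bovine lens aldose reductase, partially purified, assayed spectrophotometrically following Hayman and Kinoshita. Each compound was tested at three concentrations, routinely in duplicate.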
# [2] = tested on: Rattus norvegicus; assay: In vivo inhibition of polyol accumulation in galactosemic rat nerve at dose 97 mg/kg administered perorally; type: functional; settings: route oral
# How it was run: (§2)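 Rats received a diet of 20% galactose for 4 days, with compound mixed into the diet. Galactitol was measured in trichloroacetic acid extracts of lens, sciatic nerve and diaphragm by a modified Kraml–Cosyns method. Values are % reduction versus galactosemic controls, compared by Dunnett's multiple comparison.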
# [3] = target: Aldo-keto reductase family 1 member B1 (Bos taurus) (UniProt P16116); assay: In vitro inhibition of aldose reductase from the partially purified bovine lens at 10e-5 M concentration; how it was run: as §1
# [4] = tested on: Rattus norvegicus; assay: In vivo inhibition of polyol accumulation in galactosemic rat diaphragm at dose 97 mg/kg administered perorally; type: functional; settings: route oral; how it was run: as §2
# [5] = target: Aldo-keto reductase family 1 member B1 (Bos taurus) (UniProt P16116); assay: In vitro inhibition of aldose reductase from the partially purified bovine lens at 10e-7 M concentration; how it was run: as §1
# [6] = tested on: Rattus norvegicus; assay: In vivo inhibition of polyol accumulation in galactosemic rat diaphragm at dose 83 mg/kg administered perorally; type: functional; settings: route oral; how it was run: as §2
# [7] = tested on: Rattus norvegicus; assay: In vivo inhibition of polyol accumulation in galactosemic rat nerve at dose 83 mg/kg administered perorally; type: functional; settings: route oral; how it was run: as §2
# [8] = tested on: Rattus norvegicus; assay: In vivo inhibition of polyol accumulation in galactosemic rat diaphragm at dose 99 mg/kg administered perorally; type: functional; settings: route oral; how it was run: as §2
# [9] = tested on: Rattus norvegicus; assay: In vivo inhibition of polyol accumulation in galactosemic rat nerve at dose 99 mg/kg administered perorally; type: functional; settings: route oral; how it was run: as §2
# [10] = tested on: Rattus norvegicus; assay: In vivo inhibition of polyol accumulation in galactosemic rat diaphragm at dose 90 mg/kg administered perorally; type: functional; settings: route oral; how it was run: as §2
# [11] = tested on: Rattus norvegicus; assay: In vivo inhibition of polyol accumulation in galactosemic rat nerve at dose 90 mg/kg administered perorally; type: functional; settings: route oral; how it was run: as §2
# [12] = tested on: Rattus norvegicus; assay: In vivo inhibition of polyol accumulation in galactosemic rat nerve at dose 151 mg/kg administered perorally; type: functional; settings: route oral; how it was run: as §2
# [13] = tested on: Rattus norvegicus; assay: In vivo inhibition of polyol accumulation in galactosemic rat diaphragm at dose 102 mg/kg administered perorally; type: functional; settings: route oral; how it was run: as §2
# [14] = tested on: Rattus norvegicus; assay: In vivo inhibition of polyol accumulation in galactosemic rat nerve at dose 112 mg/kg administered perorally; type: functional; settings: route oral; how it was run: as §2
# [15] = tested on: Rattus norvegicus; assay: In vivo inhibition of polyol accumulation in galactosemic rat diaphragm at dose 112 mg/kg administered perorally; type: functional; settings: route oral; how it was run: as §2
# [16] = tested on: Rattus norvegicus; assay: In vivo inhibition of polyol accumulation in galactosemic rat diaphragm at dose 135 mg/kg administered perorally; type: functional; settings: route oral; how it was run: as §2
# [17] = tested on: Rattus norvegicus; assay: In vivo inhibition of polyol accumulation in galactosemic rat nerve at dose 78 mg/kg administered perorally; type: functional; settings: route oral; how it was run: as §2
# [18] = tested on: Rattus norvegicus; assay: In vivo inhibition of polyol accumulation in galactosemic rats nerve; type: functional; settings: read-out: ID50 (the source's name)
# [19] = tested on: Rattus norvegicus; assay: In vivo inhibition of polyol accumulation in galactosemic rat nerve at dose 6 mg/kg administered perorally; type: functional; settings: route oral; how it was run: as §2
# [20] = tested on: Rattus norvegicus; assay: In vivo inhibition of polyol accumulation in galactosemic rats lens; type: functional; settings: Lens of camera-type eye, read-out: ID50 (the source's name)
# [21] = tested on: Rattus norvegicus; assay: In vivo inhibition of polyol accumulation in galactosemic rats diaphragm; type: functional; settings: read-out: ID50 (the source's name)
# [22] = tested on: Rattus norvegicus; assay: In vivo inhibition of polyol accumulation in galactosemic rat diaphragm at dose 6 mg/kg administered perorally; type: functional; settings: route oral; how it was run: as §2
# [23] = tested on: Rattus norvegicus; assay: In vivo inhibition of polyol accumulation in galactosemic rat lens at dose 93 mg/kg administered perorally; type: functional, Lens of camera-type eye; settings: route oral; how it was run: as §2
# [24] = tested on: Rattus norvegicus; assay: In vivo inhibition of polyol accumulation in galactosemic rat nerve at dose 93 mg/kg administered perorally; type: functional; settings: route oral; how it was run: as §2
# [25] = tested on: Rattus norvegicus; assay: In vivo inhibition of polyol accumulation in galactosemic rat nerve at dose 105 mg/kg administered perorally; type: functional; settings: route oral; how it was run: as §2
# [26] = tested on: Rattus norvegicus; assay: In vivo inhibition of polyol accumulation in galactosemic rat diaphragm at dose 105 mg/kg administered perorally; type: functional; settings: route oral; how it was run: as §2
# [27] = tested on: Rattus norvegicus; assay: In vivo inhibition of polyol accumulation in galactosemic rat nerve at dose 82 mg/kg administered perorally; type: functional; settings: route oral; how it was run: as §2
# [28] = tested on: Rattus norvegicus; assay: In vivo inhibition of polyol accumulation in galactosemic rat diaphragm at dose 82 mg/kg administered perorally; type: functional; settings: route oral; how it was run: as §2
# [29] = tested on: Rattus norvegicus; assay: In vivo inhibition of polyol accumulation in galactosemic rat diaphragm at dose 96 mg/kg administered perorally; type: functional; settings: route oral; how it was run: as §2
inhibition [1],inhibition [3],inhibition [5],SMILES,also measured
85%,86%,82%,CC(C)(C)c1nc(OCC(=O)O)c(C#N)c(SCc2ccccc2)n1,Reduction [2]: 46%; Reduction [4]: 67%
84%,90%,55%,CSc1nc(C)nc(OCC(=O)O)c1C#N,
93%,98%,93%,CC(C)(C)c1nc(OCC(=O)O)c(C#N)c(SCc2ccc(Br)cc2F)n1,Reduction [8]: 47%; Reduction [9]: 28%
85%,93%,46%,N#Cc1c(Cc2cccc3ccccc23)nc(-c2cccc3c(Br)cccc23)n(CC(=O)O)c1=O,Reduction [12]: 30%
85%,93%,46%,Cc1nc(-c2cccc3ccccc23)nc(OCC(=O)O)c1C#N,
88%,90%,81%,Cc1nc(N2CCC(Cc3ccccc3)CC2)c(C#N)c(=O)n1CC(=O)O,
98%,96%,94%,CC(C)c1nc(SCc2ccccc2)c(C#N)c(=O)n1CC(=O)O,Reduction [13]: 38%
90%,96%,76%,Cc1nc(NCc2ccccc2)c(C#N)c(=O)n1CC(=O)O,
89%,92%,64%,Cc1nc(N2CCN(Cc3ccccc3)CC2)c(C#N)c(=O)n1CC(=O)O,
95%,95%,95%,CC(C)(C)c1nc(OCC(=O)O)c(C#N)c(SCc2ccc(Br)cc2)n1,Reduction [16]: 58%
88%,92%,79%,Cc1nc(-c2ccccc2)nc(OCC(=O)O)c1C#N,
71%,82%,22%,N#Cc1c(-c2ccccc2)nc(-c2cccc3c(Br)cccc23)n(CC(=O)O)c1=O,
90%,88%,30%,Cc1nc(NCc2cccnc2)c(C#N)c(=O)n1CC(=O)O,
97%,98%,88%,CSc1nc(C(C)C)nc(OCC(=O)O)c1C#N,Reduction [17]: 37%
76%,79%,53%,N#Cc1c(OCC(=O)O)nc(-c2cccc3ccccc23)nc1-c1ccccc1,
68%,84%,29%,N#Cc1c(-c2ccccc2)nc(-c2cccc3ccccc23)n(CC(=O)O)c1=O,
87%,92%,75%,CSc1nc(-c2ccccc2)nc(OCC(=O)O)c1C#N,Reduction [29]: 55%

# The next lines start with the molecule.
SMILES,inhibition [1],inhibition [3],inhibition [5],also measured
CSc1nc(C(C)(C)C)nc(OCC(=O)O)c1C#N,88%,89%,82%,Reduction [6]: 32%; Reduction [7]: 35%
CSc1nc(C2CCCCC2)n(CC(=O)O)c(=O)c1S(=O)(=O)c1ccccc1,0%,3%,,
CC(C)Sc1nc(C(C)C)n(CC(=O)O)c(=O)c1C#N,97%,96%,91%,
CSc1nc(CC(C)(C)C)nc(OCC(=O)O)c1C#N,96%,95%,85%,
CSc1nc(C2CCCCC2)n(CC(=O)O)c(=O)c1C#N,,98%,89%,Reduction [10]: 42%; Reduction [11]: 47%
CSc1nc(C)n(CC(=O)O)c(=O)c1C#N,84%,86%,74%,
CCCCCCSc1nc(C(C)(C)C)nc(OCC(=O)O)c1C#N,,,,Reduction [14]: 43%; Reduction [15]: 60%
COc1ccc2c(C(=S)N(C)CC(=O)O)cccc2c1C(F)(F)F [TOLRESTAT],,,,ED50 [18]: 8 mg/kg; Reduction [19]: 53%; ED50 [20]: 178 mg/kg; ED50 [21]: 1.5 mg/kg; Reduction [22]: 90%
CSc1nc(C(C)(C)C)nc(OCC(=O)O)c1C(N)=O,42%,81%,10%,
N#Cc1c(SCc2ccc(Br)cc2F)nc(C2CCCCC2)n(CC(=O)O)c1=O,,96%,92%,Reduction [23]: 15%; Reduction [24]: 50%
CC(C)(C)c1nc(OCC(=O)O)c(C#N)c(SCC2CCCCC2)n1,96%,97%,88%,Reduction [25]: 70%; Reduction [26]: 60%
CC(C)Sc1nc(C(C)(C)C)nc(OCC(=O)O)c1C#N,91%,92%,89%,Reduction [27]: 37%; Reduction [28]: 19%
COC(=O)c1c(SC)nc(C2CCCCC2)n(CC(=O)O)c1=O,1%,5%,,
Cc1nc(NCc2cccnc2)cc(=O)n1CC(=O)O,18%,53%,,
Cc1nc(NCC2CCCCC2)c(C#N)c(=O)n1CC(=O)O,91%,93%,72%,
CSc1nc(C(C)C)n(CC(=O)O)c(=O)c1C#N,96%,96%,94%,
COC(=O)c1c(OCC(=O)O)nc(C(C)(C)C)nc1SC,2%,13%,,
